Results as given in ChEMBL document CHEMBL1123946, “Cholecystokinin antagonists. Synthesis and biological evaluation of 4-substituted 4H-[1,2,4]triazolo[4,3-a][1,4]benzodiazepines” (J Med Chem, 1988).

Key:
[1] = biological target: T1, Cholecystokinin receptor type A (Rattus norvegicus, UniProt P30551); assay: Displacement of [125I]CCK from Cholecystokinin receptor of rat pancreas
T1 sequence (P30551 whole entry): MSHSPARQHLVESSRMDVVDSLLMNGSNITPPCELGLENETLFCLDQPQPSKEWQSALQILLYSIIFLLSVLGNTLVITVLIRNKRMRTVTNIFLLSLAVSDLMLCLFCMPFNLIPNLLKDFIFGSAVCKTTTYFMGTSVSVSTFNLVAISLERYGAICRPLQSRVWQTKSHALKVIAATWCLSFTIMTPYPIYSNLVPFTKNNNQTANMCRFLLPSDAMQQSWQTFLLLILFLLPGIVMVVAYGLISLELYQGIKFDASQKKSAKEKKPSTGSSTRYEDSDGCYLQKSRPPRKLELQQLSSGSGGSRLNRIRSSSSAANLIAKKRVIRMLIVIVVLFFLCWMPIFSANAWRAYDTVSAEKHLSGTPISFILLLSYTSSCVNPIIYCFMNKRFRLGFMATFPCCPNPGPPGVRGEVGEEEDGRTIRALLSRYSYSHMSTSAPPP
Method in brief: (§1)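 Membrane binding: [125I]-CCK-33 to rat pancreas and guinea pig cortex, and [125I]gastrin to guinea pig gastric glands. Values are the means of triplicate determinations.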

[2] = Displacement of [125I]CCK from Cholecystokinin receptor of guinea pig brain; design: species or system Cavia porcellus; method in brief: as §1
Mus musculus [3] = assay: Effective dose for antagonism of CCK-8 inhibition of gastric emptying, 1 hr after oral administration; type: functional; details: Stomach
Method in brief: (§2)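 Mice were dosed orally in 0.5% methylcellulose vehicle (N ≥ 10/dose), 1 h, 4 h or 5 h before CCK-8 (80 μg/kg, sc). CCK-8 was given 5 min before a charcoal meal, and gastric emptying was then scored. ED50 is the dose protecting 50% of mice, from regression over at least three dose levels.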

Mus musculus [4] = assay: Effective dose for antagonism of CCK-8 inhibition of gastric emptying, 5 hr after oral administration; type: functional; details: Stomach; method in brief: as §2
[5] = Displacement of [125I]gastrin from guinea pig gastric glands
Mus musculus [6] = assay: Effective dose for antagonism of CCK-8 inhibition of gastric emptying, 4 hr after oral administration; type: functional; details: Stomach; method in brief: as §2

Structure (SMILES)	IC50 [2] [µM]	ED50 (Mus musculus [3]) [mg/kg]	other results
Cc1nnc2n1-c1ccc(Cl)cc1C(c1ccccc1Cl)=NC2 [TRIAZOLAM]	> 100		IC50 [1]: 39 µM
O=C(NC1N=C(c2ccccc2F)c2ccccc2-n2cnnc21)c1cc2ccccc2[nH]1 (stereo not drawn)	0.053	0.02	ED50 (Mus musculus [4]): 0.12 mg/kg
Cc1nnc2n1-c1ccc(Cl)cc1C(c1ccccc1)=NC2 [ALPRAZOLAM]	> 100		IC50 [1]: 64 µM
CN1C(=O)[C@@H](NC(=O)c2cc3ccccc3[nH]2)N=C(c2ccccc2)c2ccccc21 [DEVAZEPIDE]		0.04	ED50 (Mus musculus [4]): 0.06 mg/kg
Fc1ccccc1C1=N[C@H](Cc2c[nH]c3ccccc23)c2nnc(-c3ccccc3)n2-c2ccccc21	~100		
O=C(NC1N=C(c2ccccc2)c2ccccc2-n2cnnc21)OCc1ccccc1 (stereo not drawn)	7.7		IC50 [1]: 0.1 µM
O=C(NC1N=C(c2ccccc2F)c2ccccc2-n2cnnc21)OCc1ccccc1 (stereo not drawn)	8		
Cc1nnc2n1-c1ccccc1C(c1ccccc1F)=N[C@@H]2Cc1c[nH]c2ccccc12	39	76	IC50 [5]: 12 µM; ED50 (Mus musculus [4]): 200 mg/kg
Cc1nnc2n1-c1ccccc1C(c1ccccc1)=NC2NC(=O)Nc1ccc(Cl)cc1 (stereo not drawn)	0.12		
O=C(NC1N=C(c2ccccc2F)c2ccccc2-n2cnnc21)c1ccc(Cl)cc1 (stereo not drawn)	9.3	0.12	
Fc1ccccc1C1=N[C@H](Cc2c[nH]c3ccccc23)c2nnc(C(Cl)(Cl)Cl)n2-c2ccccc21	> 100		
O=C(Nc1ccc(Cl)cc1)NC1N=C(c2ccccc2)c2ccccc2-n2cnnc21 (stereo not drawn)	0.48		
Cc1nnc2n1-c1ccccc1C(c1ccccc1F)=NC2NC(=O)c1cc2ccccc2[nH]1 (stereo not drawn)	0.008	0.05	IC50 [1]: 0.0002 µM; ED50 (Mus musculus [6]): 0.13 mg/kg
Fc1ccccc1C1=N[C@H](Cc2c[nH]c3ccccc23)c2nncn2-c2ccccc21	~100		
CN(C)Cc1nnc2n1-c1ccccc1C(c1ccccc1F)=N[C@@H]2Cc1c[nH]c2ccccc12	~100		
